Bioassay records as filed in PubChem BioAssay.
M18AAP inhibitor – blocks P. falciparum M18 aspartyl aminopeptidase; 1.2% of 290,000 active; inhibition, % at 7.35 µM; recombinant PfM18AAP, H-Glu-NHMec fluorogenic cleavage;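 active means inhibition above the campaign mean inhibition over all tested compounds plus 3 SD, cut at about 28% in these data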;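 further: 0% = plate median of test compound wells and 100% = 2 mM ZnCl2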
CHOP inhibitor – CHOP inhibition in unfolded protein response; AID 2732; 3.8% of 220,000 active; CHO-K1 CHOP-promoter luciferase, tunicamycin-induced, 15-18 h; inhibition, % at 10 µM;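 active means compounds that reduced the stress-induced luciferase reporter signal by more than about 70% of percent inhibition, limit read from the data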;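 further: 0% = tunicamycin plus vehicle and 100% = wells without tunicamycin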
NS3 helicase inh – blocks Hepatitis C virus NS3 helicase unwinding; NS3 helicase DNA unwinding, Cy5 molecular beacon fluorescence; 0.56% of 290,000 active; inhibition, % at 10.9 µM;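 active means inhibition above the mean of all tested compounds plus 3 SD, set per campaign, cut at about 35% in these data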;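 further: 0% = DMSO wells and 100% = thioflavine S control wells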
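System: Hepatitis C virus NS3 helicase domain fragment enzyme | Reagent: Annealed dual-labelled DNA beacon duplex, ATP-started | Compound dosing: 10.9 µM single point, 0.8% DMSO | Incubation: 1 h reaction at 25 °C, ATP-initiated | Technique: Cy5 fluorescence | Evaluation: Percent inhibition from t60/t0 fluorescence ratio | Benchmarks: Low DMSO, high thioflavine S at 110 µM | Replication: Singlicate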
UPR CHOP act – activators of apoptotic arm of unfolded protein response (CHOP). activation, % at 10 µM. 0.34% of 330,000 active. CHO-CHOP luciferase reporter, UPR activation, luminescence; percent of tunicamycin response over DMSO baseline. AID 449763;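 active means at 10 µM dose, activation of 40% or more, normalized to positive control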;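 further: 100% = tunicamycin at 10 µg/mL and 0% = DMSO alone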
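Test system: CHO CHOP reporter cells. Input: 500 CHO-CHOP cells per well. Medium: F12 with 10% FBS. Technique: luciferase luminescence. Measure: percent activation relative to tunicamycin control. Dosing: 10 µM compound, 0.5% DMSO. Timing: 16-18 h cell attachment, then 6 h compound exposure, 37 °C.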
p97 inhibitor – inhibitors of human p97 ATPase | recombinant p97 ATPase, Kinase-Glo ATP luminescence, 3 h | inhibition, % at 8 µM | AID 1481 | 0.42% of 220,000 active | P55072; in the data active means inhibition above about 15%;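 further: 0% = DMSO vehicle and 100% = wells lacking enzyme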
Target sequence (P55072 whole entry, looked up): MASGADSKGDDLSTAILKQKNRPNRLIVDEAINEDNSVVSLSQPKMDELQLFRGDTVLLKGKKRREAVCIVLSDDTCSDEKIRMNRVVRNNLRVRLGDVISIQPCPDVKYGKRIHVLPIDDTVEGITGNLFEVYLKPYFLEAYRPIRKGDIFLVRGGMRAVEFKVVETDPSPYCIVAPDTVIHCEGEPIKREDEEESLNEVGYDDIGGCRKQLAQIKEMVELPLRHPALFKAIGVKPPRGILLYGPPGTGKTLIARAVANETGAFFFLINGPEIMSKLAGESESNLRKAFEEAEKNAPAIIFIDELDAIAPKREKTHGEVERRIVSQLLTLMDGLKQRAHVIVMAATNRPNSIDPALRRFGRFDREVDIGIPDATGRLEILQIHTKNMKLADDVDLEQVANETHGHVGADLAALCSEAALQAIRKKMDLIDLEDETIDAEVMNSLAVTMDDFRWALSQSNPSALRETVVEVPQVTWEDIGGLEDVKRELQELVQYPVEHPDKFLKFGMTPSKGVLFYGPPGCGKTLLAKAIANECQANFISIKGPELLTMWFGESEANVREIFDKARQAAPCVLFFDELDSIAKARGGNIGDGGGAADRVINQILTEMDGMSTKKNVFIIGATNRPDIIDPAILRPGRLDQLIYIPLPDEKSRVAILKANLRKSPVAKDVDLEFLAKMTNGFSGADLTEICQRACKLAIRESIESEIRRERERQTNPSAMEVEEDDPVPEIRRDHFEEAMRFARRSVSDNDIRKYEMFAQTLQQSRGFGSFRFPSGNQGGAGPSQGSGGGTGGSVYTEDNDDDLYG
UPR XBP1 act – activators of adaptive arm of unfolded protein response (XBP1); 0.33% of 330,000 active; CHO-XBP1 luciferase reporter, IRE1-XBP1 UPR activation, luminescence; percent of tunicamycin response, DMSO as zero; activation, % at 20 µM; AID 463104;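 active means versus positive control, 20 µM dose yields 30% or more activation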;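 further: 100% = tunicamycin at 10 µg/mL and 0% = DMSO only wells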
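Test system: CHO-XBP1 luciferase reporter cells | Buffer or medium: Serum-containing F12 medium, 10% FBS | Schedule: 6 h compound exposure at 37 °C, 5% CO2 | Detection: Steady-Glo luciferase glow luminescence, 10 min after reagent addition | Read-out basis: Activation, % of tunicamycin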
* = called active by the depositor; . = not tested or not shown. Only some compounds are listed: those with a hit (about 4.5% of all), similar ones and a draw of the others.

SMILES	M18AAP inhibitor	CHOP inhibitor	NS3 helicase inh	UPR CHOP act	p97 inhibitor	UPR XBP1 act
Clc1ccccc1C1CC(c2ccccc2)Nc2ncnn21 (stereo unspecified)	-4	92*	-1	-1	5	-1
O=C(Cn1c(COc2ccccc2)nc2ccccc21)Nc1cc(Cl)ccc1Cl	4	82*	-1	3	6	4
Cn1cnnc1Sc1nc2ccccc2nc1NS(=O)(=O)c1ccccc1	0	-6	-1	0	1	-2
CCN(CCNC(=O)C1CCN(Cc2nc(-c3cccc(Cl)c3)oc2C)CC1)c1ccccc1	10	95*	-46	0	-8	6
Cc1ccc(N/N=C2\CC(=O)c3ccccc32)cc1Cl	2	18	-2	49*	5	96*
CCCCC(=O)NC(c1ccccc1)c1ccc2cccnc2c1O (stereo unspecified)	-7	.	26	5	.	2
COC(=O)C1Cc2c([nH]c3ccccc23)C2(CCN(Cc3ccccc3)CC2)N1 (stereo unspecified)	-15	.	-38	1	.	-1
COC(=O)c1sc(N2C(=O)C(=O)/C(=C(/O)c3ccccc3)C2c2ccco2)nc1C (stereo unspecified)	22	-33	28	1	-3	1
CCCc1nc(SCC(=O)Nc2nnc(CC)s2)c2c(C)c(C)sc2n1	-1	47	0	-1	0	-3
CC(CCc1ccccc1)NC(=O)COC(=O)c1ccc(S(C)(=O)=O)c([N+](=O)[O-])c1 (stereo unspecified)	-11	101*	-2	12	2	-7
O=C1c2ccccc2-c2nnc(-c3ccccc3)cc21	-12	73*	15	-6	-38	-8
Cn1c(=O)c2c(SCc3ccccn3)nc(CC(C)(C)C)nc2n(C)c1=O	-2	74*	-9	1	0	4
COc1ccc(NC(=O)CN2CCC(NC(=O)c3ccco3)CC2)c([N+](=O)[O-])c1	-11	.	-8	4	.	-4
COC(=O)c1ccccc1NC(=O)c1ccc(COc2ccccc2)o1	0	23	1	1	-6	-1
Cc1ccc(C(C)(O)CS(=O)(=O)Cc2ccccc2)cc1 (stereo unspecified)	-8	.	7	1	.	3
Cn1nnnc1Sc1ncnc2scc(-c3ccsc3)c12	.	.	.	1	.	-1
O=C1NC2(CCCCCC2)C(=O)N1Cc1ccccc1Br	7	.	-12	0	.	-1
Cn1c(CNC(=O)c2ccc(Cl)cc2)nnc1SCC(=O)Nc1sc2c(c1C#N)CCCC2	7	91*	-7	1	0	0
O=C1/C(=C\c2ccco2)SC(=S)N1Cc1ccccc1	8	50	26	0	1	-3
COc1ccccc1Nc1nc(N)nc(CN2CCN(c3ccccc3F)CC2)n1	0	83*	-5	0	-6	1
COC(=O)NNC(=O)COc1ccc2ccccc2c1Br	1	7	18	1	-7	0
COc1cccc(/C=N/NC(N)=S)c1OCc1cccc(Cl)c1	7	35	-5	0	2	1
O=C(Nc1ccc(CN2CCOCC2)cc1)c1ccc(-c2ccc(Br)cc2)o1	0	80*	-34	-2	-3	-4
Cc1ccc2oc(-c3cccc(NC(=O)c4ccc(Br)o4)c3)nc2c1	-5	67	2	2	0	7
Cc1cc(Cl)c2c(c1)[C@]1(C(=O)N2)[C@@H]2C(=O)N(Cc3ccccc3)C(=O)[C@@H]2[C@@H]2CCCN21	3	71*	8	0	2	-2
SMILES	M18AAP inhibitor	CHOP inhibitor	NS3 helicase inh	UPR CHOP act	p97 inhibitor	UPR XBP1 act
N#CC(Sc1ccccn1)c1ccc(Cl)cc1Cl (stereo unspecified)	8	74*	-7	-1	4	0
CCOC(=O)c1ccccc1NC(=O)C1COc2ccccc2O1 (stereo unspecified)	-3	74*	-5	6	0	6
CC(Sc1nnnn1-c1cccc(F)c1)C(=O)NC1CCCC1 (stereo unspecified)	.	.	.	-2	.	-2
Cc1cc2c(cc1C)CSC(c1ccc(O)cc1)SC2	-3	90*	11	-1	0	-1
CN(C)CCCCOc1ccccc1-c1ccccc1	29*	-26	-23	1	0	5
COc1ccc(S(=O)(=O)/N=C2/C=CC(=O)C(C)=C2C)cc1	-32	82*	1	-1	-7	-2
Cc1nc2ccccc2c(=O)n1N	-3	51	-4	1	2	3
CCOc1cccc(=O)c2c(C)n(CC(=O)c3ccccc3)c(C)c12	15	9	27	0	5	3
O=C(Nc1cc(C(F)(F)F)ccc1F)C1CCCCC1	4	40	-3	-2	0	2
CC(C)C[C@H](NC(=O)c1nc[nH]c1C(=O)N1CCc2ccccc2C1)C(=O)OCc1ccccc1	.	92*	.	-1	.	-5
COc1ccc(-c2c(C(F)(F)F)oc3cc(OCC(=O)Nc4ccccc4C(F)(F)F)ccc3c2=O)cc1OC	5	91*	-8	.	3	.
COc1ccc(/C=C2\CCCC3C2=NN(C(=O)CSc2n[nH]c(N)n2)C3c2ccc(OC)cc2)cc1 (stereo unspecified)	9	23	-7	1	15*	-5
Cc1nc2ccc(Br)cn2c(=O)c1Cl	-5	37	-5	-1	5	1
O=C(NC1CCCCC1)Oc1cc2oc(=O)sc2cc1Br	31*	-8	10	6	-2	-5
CC(C)(C)NC(=O)Cn1cc(C#N)c2cc(Br)ccc21	1	79*	11	1	-2	-3
NC(=O)c1cc(Br)cc2c3c([nH]c12)CCCC3	7	85*	-6	-3	-4	3
CCN(CC(=O)NC(=O)NCc1ccccc1)Cc1ccccc1	-4	.	-2	1	.	4
NNC(=S)Nc1ccc(S(=O)(=O)N2CCOCC2)cc1	3	3	-8	-1	5	-4
COc1ccc(OC)c(S(=O)(=O)N2CCC(c3nc4ccccc4[nH]3)CC2)c1	.	.	.	-1	.	-4
